Reference: PubChem BioAssay AID2097 (Broad Institute, 2009)
Among all 300,000 compounds or so, about 120 (0.04%) were called active.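 Rule for the calls: active = more than half of replicate wells score below -50%, meaning over 50% inhibition versus plate controls; inconclusive = some replicates but at most half score below -50%; inactive = no replicate scores below -50%.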 For the sample, actives were picked, then their nearest neighbours and some compounds at random.

Biological target: Glycogen synthase kinase-3 beta (Homo sapiens) (UniProt P49841)
Sequence (P49841 whole entry, looked up): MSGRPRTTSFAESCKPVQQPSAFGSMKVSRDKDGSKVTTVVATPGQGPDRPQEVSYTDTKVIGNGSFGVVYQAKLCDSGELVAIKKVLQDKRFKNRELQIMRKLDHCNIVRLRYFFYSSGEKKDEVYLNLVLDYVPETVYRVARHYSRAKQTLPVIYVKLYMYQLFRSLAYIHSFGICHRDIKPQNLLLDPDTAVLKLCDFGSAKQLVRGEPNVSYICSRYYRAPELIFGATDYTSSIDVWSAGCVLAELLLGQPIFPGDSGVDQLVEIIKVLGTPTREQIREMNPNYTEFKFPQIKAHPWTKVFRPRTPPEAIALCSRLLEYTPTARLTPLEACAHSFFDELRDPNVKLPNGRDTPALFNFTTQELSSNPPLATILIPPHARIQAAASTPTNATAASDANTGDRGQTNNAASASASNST
Assay: human GSK3beta kinase inhibitors, primary screen, biochemical, cell-free homogeneous, HTS (AID 2097);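 note: 0% = median DMSO wells and -100% = median GW8510 positive control wells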
Details: GST-GSK3beta kinase, ADP-Glo luminescence, 60 min; at 10 µM; hits give low values
Outline: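 Test system – GST-tagged human GSK3beta kinase, cell-free · Incubation – 60 min enzyme reaction, room temperature · Signal – ADP-Glo luminescence · Also added – peptide substrate and ATP at 25 µM · Controls – DMSO neutral wells and GW8510 at 20 µM as positive · Buffer or medium – Tris/MgCl2 kinase buffer · Measure – Luminescence-derived activity versus plate DMSO and GW8510 wells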

| SMILES | activity score (negative = inhibition) |
| --- | --- |
| COc1ccc(CCc2nc(-c3cccs3)no2)cc1 | 2.12% (inactive) |
| O=C(NCc1ccco1)/C(=C\c1cccc([N+](=O)[O-])c1)NC(=O)c1ccco1 | -2.64% (inactive) |
| CN(Cc1ccccc1)CC(O)COc1ccc(CNCc2cc3ccccc3s2)cc1 (stereo not given) | 2.68% (inactive) |
| COc1ccc(C2OCC3(CO2)SC(=O)NC3=O)cc1OC (stereo not given) | -1.61% (inactive) |
| COc1ccccc1C(=O)N(C1=NC(C)CS1)c1ccc(Cl)cc1 (stereo not given) | 6.2% (inactive) |
| O=C(C1CC1)N1N=C2CCCCC2C1(O)C(F)(F)F (stereo not given) | -1.66% (inactive) |
| COC(=O)/C(=C\Nc1ccccc1)NC(=O)c1ccc(Cl)cc1Cl | 1.73% (inactive) |
| Cn1c(=O)[nH]c(=O)c2c1nc(N1CCN(C(c3ccccc3)c3ccccc3)CC1)n2CCO | -22.6% (inactive) |
| COc1ccc(-n2nc(C(=O)NCC(=O)N3CCCCCC3)c3ccccc3c2=O)cc1Cl | -0.439% (inactive) |
| CN1CCN(/N=C/c2ccc(-c3ccc([N+](=O)[O-])cc3)o2)CC1 | -0.646% (inactive) |
| COc1ccc(C(=O)Oc2ccc(-c3nnco3)cc2)cc1S(=O)(=O)N1CCOCC1 | 2.99% (inactive) |
| Cc1ccc([N+](=O)[O-])cc1S(=O)(=O)N1CCCN(C)CC1 | -1.01% (inactive) |
| CCCc1ccc(OCC(O)CN2CCN(C(=O)OCC)CC2)cc1 (stereo not given) | 4.1% (inactive) |
| CC(C)c1ccc(NC(=O)CCN2C(=O)c3ccc([N+](=O)[O-])cc3C2=O)cc1 | -3.13% (inactive) |
| COc1ccc(NC(=O)CCC(=O)N2CCN(S(=O)(=O)c3ccc(C)cc3)CC2)c(OC)c1 | -0.163% (inactive) |
| CCOc1ccc(/C=N/Nc2nncc(-c3ccccc3)n2)cc1OC | -0.0724% (inactive) |
| O=C(/C=C/c1cccc([N+](=O)[O-])c1)NCCSCc1ccco1 | -1% (inactive) |
| C=CCN1CCN(C(=O)CCCc2ccccc2)CC1 | 3.12% (inactive) |
| O=C(N/N=C/c1ccccc1O)/C(=C/c1ccccc1)CCO | 0.241% (inactive) |
| CC(C)(C)NC(=O)CN(C(=O)c1csnn1)c1ccccc1-c1ccccc1 | -0.766% (inactive) |

| SMILES | activity score (negative = inhibition) |
| --- | --- |
| O=C(Nc1cccc(Cl)c1)Nc1ccccc1NS(=O)(=O)c1cccs1 | 1.54% (inactive) |
| O=C(Nc1ccccc1)Nc1nnc(COc2ccccc2F)s1 | 0.847% (inactive) |
| CCN(CC)S(=O)(=O)c1ccc2c3c(cccc13)C(=O)S2 | -2.37% (inactive) |
| CCN(CC(=O)N1CCCC1)S(=O)(=O)c1ccc(F)cc1 | -0.618% (inactive) |
| COC(=O)c1ccc(CNC(=O)C2CCC(=O)N(Cc3cccc(F)c3)C2)cc1 (stereo not given) | -6.3% (inactive) |
| CCCCn1c(=O)c(CCC(=O)OCC(=O)Nc2ccc(C)c(Cl)c2)nc2ccccc21 | -3% (inactive) |
| C1=C(N2CCOCC2)/C(=C/c2nc3ccccc3[nH]2)CC1 | -1.13% (inactive) |
| COc1ccc(C(=O)NC(C)Cn2nc(C)cc2C)cc1OC1CCN(C(C)=O)CC1 (stereo not given) | -1.16% (inactive) |
| Nc1nc(NCCCN2CCOCC2)nc(Nc2ccccc2)c1[N+](=O)[O-] | -73.5% (active) |
| CN(CC(=O)Nc1ccccc1Cl)C(=O)c1ccccc1SCC(=O)N1CCCC1 | -1.62% (inactive) |
| Cc1cc(C)c(OCCN2CC(C)OC(C)C2)c(Br)c1 (stereo not given) | -2.1% (inactive) |
| COc1nc(Oc2ccc(=O)n(C)n2)nc(N(C)C)n1 | 0.382% (inactive) |
| CCCCC1S/C(=N/N=C/c2cccs2)NC1=O (stereo not given) | 0.416% (inactive) |
| COc1ccccc1-n1c(=S)[nH]c2c(sc(=S)n2-c2ccc(C)cc2C)c1=O | -0.962% (inactive) |
| C[C@H](NC(=O)c1ccccc1Cl)C(=O)OCCOc1cccc(Cl)c1 | -1.48% (inactive) |
| COc1cccc(CCNC(=O)COc2cccc3c2OC(C)(C)C3)c1 | 1.98% (inactive) |
| CN1C2CCC1/C(=C\c1ccccc1Cl)C(=O)/C2=C\c1ccccc1Cl | 0.435% (inactive) |
| N/C(=N\OC(=O)CCCC(=O)O)c1ncc(C(F)(F)F)cc1Cl | 1.16% (inactive) |
| O=c1c2c(ncn1Cc1ccccc1)nc1n2CCC1 | -1.79% (inactive) |
| OCCCNc1nccc(-c2cc(Nc3cccc(Cl)c3)ncn2)n1 | -98.4% (active) |

| SMILES | activity score (negative = inhibition) |
| --- | --- |
| COCCCNC(=O)CNC(=S)N(Cc1cc(OC)c(OC)c(OC)c1)C1CCCC1 | -1.22% (inactive) |
| O=C1CCN(CCc2ccccc2)CCN1CCOc1ccccc1 | 3.91% (inactive) |
| CCOC(=O)C1=C(CC)Nc2ccccc2N=C1NC(=O)c1cccc(S(=O)(=O)N2CCCC2)c1 | 3.96% (inactive) |
| Cc1ccc(S(=O)(=O)/N=S(\C)C(C)C)cc1 (stereo not given) | -3.78% (inactive) |
| COc1ccc2c(c1OC)C(=O)N(c1ccc(O)cc1)C2 | -1.79% (inactive) |
| C/C(CC(=O)NCc1ccc(Cl)cc1)=N\NC(=O)COc1ccc(C)cc1Br | -2.78% (inactive) |
| O=C(O)C1CCCN1C1=NS(=O)(=O)c2ccccc21 (stereo not given) | 1.84% (inactive) |
| COc1cc(/C=N\Nc2ccc([N+](=O)[O-])cn2)ccc1OCC(=O)O | -70.1% (active) |
| Cc1ccc(OCCNC(=O)CNC(=O)c2ccc(C)c(C)c2)cc1 | -1.65% (inactive) |
| O=C(NCc1ccco1)C1CCCN1S(=O)(=O)c1ccccc1C(F)(F)F (stereo not given) | 1.38% (inactive) |
| O=C(CCCN1C(=O)CSc2ncccc21)N1CCN(c2cccc(C(F)(F)F)c2)CC1 | -4.32% (inactive) |
| CC(=O)c1ccc(NC(=S)N(Cc2ccccc2)C(C)C2CC2)cc1 (stereo not given) | -0.731% (inactive) |
| Cc1c(C(=O)NCCN(C)C)oc2ccc(S(=O)(=O)N3CCCC3)cc12 | -4.78% (inactive) |
| CSC1=NC2(C)CCCCC2C12C=CC(=O)C=C2 (stereo not given) | 2.87% (inactive) |
| Cc1nc(SCC(=O)NC2CCCC2)[nH]c(=O)c1C | 1.74% (inactive) |
| CC(=O)Nc1cccc(C(=O)OCC(=O)c2ccc3c(c2)OCO3)c1 | 0.7% (inactive) |
| Cc1nc(C)c(-c2nnc(-c3cccc(S(=O)(=O)N(C)C)c3)o2)cc1C(=O)NN | -3.56% (inactive) |
| CCc1nnc(NC(=O)CSCc2cc(=O)n3cc(C)sc3n2)s1 | 1.76% (inactive) |
| O=CN1CCN(C(=O)c2ccc3c(c2)OCO3)CC1 | 2.93% (inactive) |
| COc1ccc(-c2ccc(OC(=O)NC3CCS(=O)(=O)C3)cc2)cc1 (stereo not given) | 1.32% (inactive) |
